From ChEMBL document CHEMBL1921736, “Evaluation of new chalcone derivatives as polyphenol oxidase inhibitors” (Bioorg Med Chem Lett, 2011)
pIC50, pKi: −log10 of the molar value. The source made the active and inactive calls. The calls are words filed in the database; no cut-off is given here.

Experiments:
[1] = Inhibition of diphenolase activity of banana tyrosinase using catechol as substrate by spectrophotometry; design: species or system Musa acuminata
Summary of the method: (§1)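 Tyrosinase (PPO) extracted from banana, then purified on a Sepharose 4B-L-tyrosine-p-aminobenzoic acid affinity column; all purification steps at 25 °C. Activity measured with catechol as substrate by following the absorbance increase at 420 nm. Residual activity was followed over a range of inhibitor concentrations, and progress curves were compared with uninhibited enzyme activity.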

[2] = Competitive inhibition of diphenolase activity of banana tyrosinase using catechol as substrate by Lineweaver-Burk double reciprocal plot analysis; design: species or system Musa acuminata; summary of the method: as §1
Musa acuminata [3] = assay: Inhibition of diphenolase activity of banana tyrosinase using catechol as substrate at 50 uM by spectrophotometry; summary of the method: as §1
Musa acuminata [4] = assay: Activation of diphenolase activity of banana tyrosinase using catechol as substrate at 50 uM by spectrophotometry; summary of the method: as §1

| pIC50 [1] | pKi [2] | inhibition (Musa acuminata [3]) | Activity (Musa acuminata [4]) | Compound |
| --- | --- | --- | --- | --- |
| 6.75 | 6.90 | – | – | O=C(Nc1ccc(F)cc1)Nc1ccc(/C=C/C(=O)c2ccccc2)cc1 |
| – | – | inactive | Active | COc1ccc(/C=C/C(=O)c2ccc(NC(=O)Nc3ccc(C)cc3)cc2)cc1 |
| 6.54 | 7.66 | – | – | COc1ccc(C(=O)/C=C/c2ccc(NC(=O)Nc3ccc(C)cc3)cc2)cc1 |
| 6.62 | 6.89 | – | – | Cc1ccc(NC(=O)Nc2ccc(/C=C/C(=O)c3ccc(Cl)cc3)cc2)cc1 |
| – | – | inactive | Active | Cc1ccc(NC(=O)Nc2ccc(C(=O)/C=C/c3ccc(Br)cc3)cc2)cc1 |
| 6.87 | 7.17 | – | – | Cc1ccc(NC(=O)Nc2ccc(/C=C/C(=O)c3ccc(C)cc3)cc2)cc1 |
| 6.88 | 6.93 | – | – | O=C(Nc1ccc(F)cc1)Nc1ccc(/C=C/C(=O)c2ccc(Cl)cc2)cc1 |
| – | – | inactive | Active | O=C(Nc1ccccc1)Nc1ccc(C(=O)/C=C/c2ccc(Cl)cc2)cc1 |
| – | – | inactive | Active | Cc1ccc(NC(=O)Nc2ccc(C(=O)/C=C/c3ccc(Cl)cc3)cc2)cc1 |
| 6.62 | 7.24 | – | – | Cc1ccc(NC(=O)Nc2ccc(/C=C/C(=O)c3ccccc3)cc2)cc1 |
| 6.82 | 7.23 | – | – | COc1cccc(NC(=O)Nc2ccc(/C=C/C(=O)c3ccc(Cl)cc3)cc2)c1 |
| – | – | inactive | Active | COc1ccc(/C=C/C(=O)c2ccc(NC(=S)Nc3ccc(C)cc3)cc2)cc1 |
| – | – | inactive | Active | Cc1ccc(/C=C/C(=O)c2ccc(NC(=O)Nc3ccc(C)cc3)cc2)cc1 |
| – | – | inactive | Active | O=C(Nc1ccccc1)Nc1ccc(C(=O)/C=C/c2ccc(Br)cc2)cc1 |
| – | – | inactive | Active | O=C(/C=C/c1ccc(Cl)cc1)c1ccc(NC(=S)Nc2ccccc2)cc1 |
| 6.76 | 7.43 | – | – | O=C(Nc1ccccc1)Nc1ccc(/C=C/C(=O)c2ccccc2)cc1 |
| – | – | inactive | Active | COc1ccc(/C=C/C(=O)c2ccc(NC(=S)Nc3ccccc3)cc2)cc1 |
| 6.61 | 6.62 | – | – | COc1cccc(NC(=O)Nc2ccc(/C=C/C(=O)c3ccccc3)cc2)c1 |
| – | – | inactive | Active | Cc1ccc(NC(=S)Nc2ccc(C(=O)/C=C/c3ccc(Cl)cc3)cc2)cc1 |
| 6.66 | 7.23 | – | – | Cc1ccc(C(=O)/C=C/c2ccc(NC(=O)Nc3ccc(F)cc3)cc2)cc1 |
| – | – | inactive | Active | Cc1ccc(/C=C/C(=O)c2ccc(NC(=O)Nc3ccccc3)cc2)cc1 |
| – | – | inactive | Active | COc1ccc(/C=C/C(=O)c2ccc(NC(=O)Nc3ccccc3)cc2)cc1 |
